Data set [1] concerns RAW264.7. The data set is described as follows: Inhibition of LPS-induced NO production in mouse RAW264.7 cells after 24 hrs by Griess method. The settings on record: RAW264.7, 24 h. The format is functional, cell-based. The method, boiled down:
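RAW264.7 cells at 1 × 10^5 cells/well, 3 h incubation, then LPS (1 µg/mL) for 24 h with or without test agent. Supernatant nitrite measured as NO readout by Griess reaction (equal volume of 0.1% N-(1-naphthyl)ethylenediamine/1% sulfanilamide in 5% phosphoric acid); absorbance 570 nm. IC50 values; means ± SD of six independent experiments.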
(Griess reagent forms a coloured azo dye with nitrite.)

The subject of data set [2] is RAW264.7. The data set is described as follows: Cytotoxicity against mouse RAW264.7 cells upto 3 uM by MTT assay. The class given is cell-based.
Data set [3] can be described thus: (§1) Inhibition of LPS-induced NF-kappaB activation in mouse RAW264.7 cells after 24 hrs by SEAP reporter assay. The settings on record: RAW264.7, 24 h. The format is cell-based. The method, boiled down: (§2)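 RAW264.7 cells carrying a reporter plasmid with eight κB copies driving SEAP; seeded 5 × 10^4 cells/well, 3 h at 37 °C, then test agent at various concentrations plus LPS (1 µg/mL) for 24 h. Supernatant heated 65 °C 5 min, mixed with SEAP buffer (diethanolamine, MgCl2, L-homoarginine) 10 min 37 °C, then p-nitrophenyl phosphate at 37 °C; A405. IC50 values; means ± SD of six independent experiments.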
For orientation: Reporter assays use an easily measured gene product as a stand-in for the process of interest.

Data set [4] has as its system RAW264.7. Described as §1. The format is cell-based. Put shortly:
as §2

For orientation: IC50 means the concentration at which inhibition is half-maximal. A higher IC50 goes with lower potency.

In the case of `C=C1C(=O)[C@@]23[C@H](O)C[C@@H]4[C@@](C)(COC(C)=O)CCC[C@@]4(C)[C@@H]2CC[C@@H]1[C@H]3O`, the IC50 was determined as 0.15 µM in the data set on RAW264.7 [1] and 0.07 µM in data set [3]. The Activity entry was “Non-toxic” with RAW264.7 [2] and “Dose-dependent effect” in the data set with RAW264.7 [4].

In the case of `N=C(N)NN` [PIMAGEDINE], in the data set with RAW264.7 [1], the IC50 came out at 4.06 µM.

Regarding `C=C1C(=O)O[C@@H]2C3O[C@]3(C)CC/C=C(\C)CC[C@@H]12` (some centres undefined), the IC50 in the data set on RAW264.7 [1] worked out at 2.01 µM; in data set [3] it was 2.34 µM.

In the case of `C=C1C(=O)[C@]23C[C@H]1CC[C@H]2[C@]1(C)CCC[C@](C)(COC(C)=O)[C@H]1C[C@H]3O`, the IC50 with RAW264.7 [1] was found to be 0.21 µM; in data set [3], 0.1 µM. The results for the Activity entry in the data set with RAW264.7 [2] and with RAW264.7 [4] were “Non-toxic” and “Dose-dependent effect”, respectively.

Consider `C=C1C(=O)[C@@]23[C@H](O)C[C@@H]4C(C)(C)CC[C@@H](OC(C)=O)[C@@]4(C)[C@@H]2CC[C@@H]1[C@H]3O`, for which the IC50 came out at 0.47 µM in the data set on RAW264.7 [1] and 0.42 µM in data set [3]. Further, the Activity entry was “Non-toxic” in the data set with RAW264.7 [2] and “Dose-dependent effect” with RAW264.7 [4].

As for `C=C1C(=O)[C@@]23[C@H](O)C[C@@H]4C(C)(C)CCC[C@@]4(C)[C@@H]2CC[C@@H]1[C@H]3O`, the results for the IC50 (in the data set with RAW264.7 [1]; in data set [3]) were 0.26 µM and 0.11 µM, respectively. Also, the Activity result with RAW264.7 [2] was “Non-toxic”; with RAW264.7 [4], “Dose-dependent effect”.

The record behind these values is ChEMBL document CHEMBL1147217, “ent-Kaurane diterpenoids from croton tonkinensis inhibit LPS-induced NF-kappaB activation and NO production” (J Nat Prod, 2003).
